The source made the active and inactive calls. The rule behind the calls is not given here.
Legend:
[1] = test system: Rattus norvegicus; assay: Antiinflammatory activity in carrageenan-induced rat assessed as efficacy ratio for reduction in pleural effusion at 316 mg/kg, po after 5 hrs by Evans blue assay relative to control; type: functional
In short: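 Rats given 316 mg/kg orally (two rats), then intrapleural injection of 5 mL 0.075% Evans blue/0.5% carrageenan type 7. Pleural effusion volume measured at 5 h. Efficacy ratio is control effusion volume divided by treated effusion volume, judged by sequential analysis; a ratio ≥1.30 counts as active.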

[2] = test system: Rattus norvegicus; assay: Antiinflammatory activity in Evans blue carrageenan-induced pleural effusion rat model assessed as decrease in volume of pleural fluid at 100 mg/kg relative to control
[3] = test system: Rattus norvegicus; assay: Antiinflammatory activity in adjuvant-induced arthritic rat chronic inflammation model assessed as […] at 31.6 mg/kg; type: functional, organism-based; parameters: dose 31.6 mg/kg

Structure (SMILES) | T/C [1] | Activity [2] | Activity [3]
O=C(O)c1ccc2ccccc2c1 [BETA-NAPHTOIC ACID] | 1.13 | inactive | 
Br.O=C(c1ccccc1)c1nccc2ccccc12 | 0.83 | inactive | 
Br.CCOC(=O)c1cc2ccccc2cn1 | 1.97 | 1% | 
Br.Cc1cc2ccccc2c(C(=O)c2ccccc2)n1 | 0.93 | inactive | 
CCOC(=O)c1nc(-c2ccccc2)c2ccccc2c1OC(C)=O | 1.06 | inactive | 
Br.CCOC(=O)Cc1cc2ccccc2cn1 | 1.2 |  | 
O=C(O)c1cc2ccccc2c(C(=O)c2ccccc2)n1 | 1.28 |  | 
NC(=O)Cc1cnc(-c2ccccc2)c2ccccc12 |  | 9% | 
NC(=O)Cc1cc2ccccc2c(-c2ccc(Cl)cc2)n1 |  | 22% | inactive
CCCCC1C(=O)N(c2ccccc2)N(c2ccccc2)C1=O |  |  | Active
O=C(O)c1cc2ccccc2c(-c2ccccc2)n1 | 1.26 | inactive | 
NC(=O)Cc1cc2ccccc2c(C(=O)c2ccccc2)n1 | 0.9 | inactive | 
NC(=O)Cc1cc2ccccc2c(-c2ccccc2)n1 | 1.33 | 14% | 
Br.O=C(c1ccccc1)c1ccccn1 | 1.23 | inactive | 
